# pIC50, pKd: −log10 of the molar value. “Also recorded” adds a separate entry of the source.
# Assays:
# Hsp90α = Hsp90α (Homo sapiens, UniProt P07900); assay: DARTs assay, full-length recombinant Hsp90α, pronase proteolysis; assay type: binding; details: 200 μM compound
# GST-Hsp90α CTD (626–732) = GST-Hsp90α CTD (626–732) (Homo sapiens, UniProt P07900); assay: DARTs assay with GST-Hsp90α CTD; assay type: binding; details: 200 μM compound
# GST-Hsp90α NTD (9–236) = GST-Hsp90α NTD (9–236) (Homo sapiens, UniProt P07900); assay: DARTs assay with GST-Hsp90α NTD; assay type: binding; details: 200 μM compound
# Hsp90β [1] = target: T1, Hsp90β (Homo sapiens, UniProt P08238); assay: Microscale thermophoresis; assay type: binding; details: read-out: Kd (MST); labeled Hsp90β 40 nM
# GST-Hsp90α CTD [2] = target: T2, GST-Hsp90α CTD (Homo sapiens, UniProt P07900); assay: ADH aggregation; assay type: biochemical
# Outline: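 Reaction: 6.2 μM equine ADH, with or without 500 nM GST-Hsp90α CTD and compound. Aggregation induced at 55 °C, read as absorbance at 360 nm every minute for 90 min. The 90-min endpoint was used, with the mean of ADH alone set to 100%. Three independent experiments.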
# Hsp90 CTD = assay: DTT-induced insulin aggregation chaperone assay; assay type: biochemical; details: 100 μM compound; 10 μM Hsp90 CTD
# Outline: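 200 μM insulin preincubated with 10 μM Hsp90 CTD, with or without compound, in 10 mM NaPO₄ and 100 mM NaCl at 30 °C for 1 h. Aggregation induced with 20 mM DTT and followed by absorbance at 650 over 40 min in a plate reader.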
# Hsp90 = assay: Luciferase refolding assay in rabbit reticulocyte lysate; assay type: biochemical
# Outline: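 Recombinant luciferase at 100 μg/mL in Tricine pH 7.8 buffer (MgCl₂, DTT, EDTA, 10% glycerol, 10 mg/mL BSA), heat-denatured at 41 °C for 30 min. Then added to rabbit reticulocyte lysate preincubated at 30 °C with compound. Aliquots taken every 15 min for 90 min into luciferase reagent and luminescence read. DMSO at 90 min set to 100%. Triplicate.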
# His6-Hsp90β CTD = His6-Hsp90β CTD (Homo sapiens, UniProt P08238); assay: BS3 crosslinking dimerization/oligomerization assay, His6-Hsp90β CTD; assay type: biochemical; details: 2 μM protein; BS3 crosslinker
# full-length Hsp90α = full-length Hsp90α (Homo sapiens, UniProt P07900); assay: BS3 crosslinking assay, full length Hsp90α; assay type: biochemical; details: 2 μM protein; BS3 crosslinker
# Outline: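 Full-length Hsp90α used at 2 μM in 50 mM NaPO₄ and 150 mM NaCl, preincubated with compound for 1 h at room temperature. BS3 crosslinker added at 66–200 μM final for 1 h at RT, then quenched with 50 mM Tris-HCl pH 7.5 for 15 min. Analysed by 10% SDS-PAGE and western blot.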
# GST-Hsp90α CTD [3] = target: T2, GST-Hsp90α CTD; assay: BS3 crosslinking assay, GST-Hsp90α CTD; assay type: biochemical; details: 2 μM protein; NSC145366 10 μM to 100 μM
# GST-Hsp90α NTD [4] = target: T3, GST-Hsp90α NTD (Homo sapiens, UniProt P07900); assay: BS3 crosslinking assay, GST-Hsp90α NTD; assay type: biochemical; details: 2 μM protein
# Outline: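 2 μM protein buffer-exchanged into 50 mM NaPO₄ and 150 mM NaCl, then preincubated with compound for 1 h at room temperature. BS3 added at 66–200 μM final for 1 h at RT, then quenched with 50 mM Tris-HCl pH 7.5 for 15 min. Boiled in SDS dye, run on 10% SDS-PAGE, western-blotted and probed with anti-GST antibody.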
# BSA = BSA (Bos taurus, UniProt P02769); assay: Crosslinking specificity control with BSA; assay type: biochemical
# Hsp90β [5] = target: T1, Hsp90β; assay: Transcreener ADP Hsp90 ATPase assay; assay type: biochemical; details: read-out: IC50, Hsp90β ATPase function; 0.5 μM Hsp90β, 250 μM ATP, 37 °C 30 min
# Hsp70 = Hsp70 (Homo sapiens, UniProt P0DMV8); assay: Transcreener ADP Hsp70 ATPase assay; assay type: biochemical; details: 0.5 μM Hsp70; up to 200 μM
# Outline: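 Stopped with EDTA stop-and-detect buffer containing ADP² antibody-IRDye QC-1 and 8 nM ADP Alexa594 tracer, 1 h at RT. Endpoint fluorescence intensity read. Three experiments, four-parameter logistic fit.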
# Hsp90β [6] = target: T1, Hsp90β; assay: Competitive displacement of FITC-GA; assay type: binding; details: competitor 3 nM to 3 μM; 60 nM Hsp90β, 5 nM FITC-GA
# GST-Hsp90α CTD [7] = target: T2, GST-Hsp90α CTD; assay: ATP-agarose pulldown, Hsp90 CTD; assay type: binding; details: 200 μM compound, 6 μM CTD
# GST-Hsp90α NTD [8] = target: T3, GST-Hsp90α NTD; assay: ATP-agarose pulldown, Hsp90 NTD; assay type: binding; details: 200 μM compound, 6 μM NTD
# PC3 = assay: NCI-60 screen, PC3 prostate cancer cell line; assay type: cell-based, human; details: NCI re-screen
# Outline: (§1)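 NCI Developmental Therapeutics Program re-screen, 5-concentration dose response. Growth measured by SRB staining.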
# DU-145 = assay: NCI-60 screen, DU-145 prostate cancer cell line; assay type: cell-based, human; details: NCI re-screen
# Outline: as §1
# LNCaP cells [9] = assay: Western blot of Hsp90 clients and heat shock proteins in LNCaP cells; assay type: cell-based; details: 48 h
# Outline: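 ATCC LNCaP cells kept in ATCC-recommended medium, authenticated and used within 20 passages. Cells treated for 48 h, trypsinised, PBS-washed and lysed in RIPA with protease inhibitors, 1 mM PMSF, 0.1% Triton X-100 and 1 mM DTT. Protein measured by Bradford before western blot. Band intensities of treated samples expressed as percentage of vehicle.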
# LNCaP cells [10] = assay: Cytotoxicity to LNCaP cells; assay type: cell-based; details: 5 μM; data not shown
# Lewis lung carcinoma = details: 3.12 mg/kg; Lewis lung carcinoma mouse model; ref http://dtp.cancer.gov; cited from earlier work
# [11] = mouse xenograft models; ref http://dtp.cancer.gov; cited from earlier work
# T1 sequence (P08238 whole entry): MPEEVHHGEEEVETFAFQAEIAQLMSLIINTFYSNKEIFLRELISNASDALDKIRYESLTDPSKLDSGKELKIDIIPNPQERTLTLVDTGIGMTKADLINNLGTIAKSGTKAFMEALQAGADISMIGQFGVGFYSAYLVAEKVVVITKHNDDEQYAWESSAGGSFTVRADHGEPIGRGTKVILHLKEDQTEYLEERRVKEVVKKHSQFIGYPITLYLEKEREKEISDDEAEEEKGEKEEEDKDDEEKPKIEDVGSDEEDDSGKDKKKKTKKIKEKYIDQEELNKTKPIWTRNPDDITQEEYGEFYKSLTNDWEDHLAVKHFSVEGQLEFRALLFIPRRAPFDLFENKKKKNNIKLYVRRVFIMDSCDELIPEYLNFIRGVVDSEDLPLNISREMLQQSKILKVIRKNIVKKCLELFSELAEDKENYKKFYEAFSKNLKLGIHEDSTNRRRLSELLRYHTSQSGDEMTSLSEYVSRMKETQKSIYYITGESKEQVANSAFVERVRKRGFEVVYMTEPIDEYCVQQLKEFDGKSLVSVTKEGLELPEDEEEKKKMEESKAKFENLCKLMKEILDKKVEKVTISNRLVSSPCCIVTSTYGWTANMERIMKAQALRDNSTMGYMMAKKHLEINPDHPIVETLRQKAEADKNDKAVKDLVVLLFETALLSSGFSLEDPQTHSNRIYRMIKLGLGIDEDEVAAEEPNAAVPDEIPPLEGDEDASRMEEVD
# Chain of His6-Hsp90β CTD (P08238 530-724): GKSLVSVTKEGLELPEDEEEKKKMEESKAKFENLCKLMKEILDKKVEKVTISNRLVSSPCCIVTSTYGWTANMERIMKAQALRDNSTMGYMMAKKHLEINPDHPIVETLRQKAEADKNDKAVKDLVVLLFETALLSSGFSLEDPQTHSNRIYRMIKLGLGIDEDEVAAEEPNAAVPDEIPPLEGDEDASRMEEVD
# Chain of BSA (P02769 25-607): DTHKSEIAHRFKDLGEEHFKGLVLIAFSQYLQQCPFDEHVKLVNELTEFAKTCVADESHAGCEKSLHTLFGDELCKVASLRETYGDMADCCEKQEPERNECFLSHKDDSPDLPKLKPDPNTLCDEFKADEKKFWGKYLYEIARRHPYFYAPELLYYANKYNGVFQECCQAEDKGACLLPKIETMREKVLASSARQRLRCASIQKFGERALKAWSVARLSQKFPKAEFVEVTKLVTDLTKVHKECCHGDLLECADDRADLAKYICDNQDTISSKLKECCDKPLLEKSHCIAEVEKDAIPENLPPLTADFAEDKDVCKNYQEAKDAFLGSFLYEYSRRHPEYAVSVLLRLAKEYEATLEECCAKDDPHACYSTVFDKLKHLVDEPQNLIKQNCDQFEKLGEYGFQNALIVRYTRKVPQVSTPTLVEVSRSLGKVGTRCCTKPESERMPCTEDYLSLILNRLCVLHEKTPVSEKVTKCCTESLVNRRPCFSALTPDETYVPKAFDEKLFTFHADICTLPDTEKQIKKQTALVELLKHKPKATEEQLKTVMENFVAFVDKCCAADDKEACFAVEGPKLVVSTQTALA
# Chain of Hsp70 (P0DMV8 whole entry): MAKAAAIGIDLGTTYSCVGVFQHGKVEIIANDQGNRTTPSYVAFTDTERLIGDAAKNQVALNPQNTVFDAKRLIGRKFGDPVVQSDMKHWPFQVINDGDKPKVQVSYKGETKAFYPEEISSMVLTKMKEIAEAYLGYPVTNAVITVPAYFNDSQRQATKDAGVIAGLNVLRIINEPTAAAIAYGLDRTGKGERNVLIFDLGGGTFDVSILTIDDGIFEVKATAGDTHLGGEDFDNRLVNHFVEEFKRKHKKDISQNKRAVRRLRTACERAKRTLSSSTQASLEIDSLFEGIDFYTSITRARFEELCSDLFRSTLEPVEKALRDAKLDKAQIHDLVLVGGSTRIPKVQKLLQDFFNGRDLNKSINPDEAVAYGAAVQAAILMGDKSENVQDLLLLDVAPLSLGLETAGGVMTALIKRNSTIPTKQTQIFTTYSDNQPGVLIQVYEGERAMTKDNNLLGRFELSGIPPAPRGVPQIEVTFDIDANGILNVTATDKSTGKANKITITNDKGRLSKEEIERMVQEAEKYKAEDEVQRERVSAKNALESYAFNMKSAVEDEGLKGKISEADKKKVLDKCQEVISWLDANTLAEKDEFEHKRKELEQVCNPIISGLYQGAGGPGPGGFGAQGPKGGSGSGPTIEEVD
compound,measurement,setting,value
"CC(C)(C)CC(C)(C)NCC(O)COc1ccc(C(C)(C)c2ccc(OCC(O)CNC(C)(C)CC(C)(C)C)cc2)cc1.Cl (stereo not drawn) [NSC145366, 1-(4-(2-(4-(2-hydroxy-3-(2,4,4-trimethylpentan-2-ylami-no)propoxy)phenyl)propan-2-yl)phenoxy)-3-(2,4,4-trimethylpentan-2-ylamino)propan-2-ol hydrochloride]",protection of Hsp90α from pronase degradation (DARTs),Hsp90α,protection of Hsp90α was clearly observed
same,protection of Hsp90 CTD from pronase degradation (DARTs),GST-Hsp90α CTD (626–732),protects the Hsp90 CTD from pronase degradation
same,protection of Hsp90 NTD from pronase degradation (DARTs),GST-Hsp90α NTD (9–236),no protection observed
same,pKd,Hsp90β [1],~5.42
same,"level of ADH aggregation, dose dependence",GST-Hsp90α CTD [2]; 10 μM to 40 μM,increases the level of ADH aggregation in a dose dependent manner
same,"inhibition of Hsp90 CTD chaperone (anti-aggregation) activity, ADH aggregation assay","GST-Hsp90α CTD [2]; 40 μM compound, 500 nM Hsp90 CTD, 55 °C, end point 90 min",completely eliminates CTD chaperone activity
same,"inhibition of CTD chaperone activity, insulin aggregation",Hsp90 CTD,inhibits CTD chaperone activity
same,level of inhibition of luciferase refolding compared with Cm A1,Hsp90; 25 and 50 μM,greater than C-terminal inhibitor Cm A1
same,luciferase refolding (luciferase activity vs vehicle),"Hsp90; rabbit reticulocyte lysate, 90 min",decreased luciferase activity as compared to vehicle treated lysates
same,oligomerization state of His6-Hsp90β CTD (crosslinking),His6-Hsp90β CTD,even higher order oligomerized species; also recorded: CTD monomer band was eliminated
same,oligomerization state of full-length Hsp90α (crosslinking),full-length Hsp90α,presence of a higher-order oligomer
same,oligomerization state of GST-Hsp90α CTD (crosslinking),GST-Hsp90α CTD [3],induced CTD oligomerization increases in a dose dependent manner
same,oligomerization of GST-Hsp90α NTD (crosslinking),GST-Hsp90α NTD [4],no effect on oligomerization of the NTD
same,oligomerization of BSA,BSA,does not induce oligomerization of BSA
same,pIC50,Hsp90β [5],~3.96
same,inhibition of Hsp70 ATPase function,Hsp70,no inhibitory activity up to 200 μM
same,competition with FITC-GA binding to Hsp90β,Hsp90β [6],does not compete with FITC-GA binding
same,inhibition of CTD binding to ATP-agarose,GST-Hsp90α CTD [7],does not disrupt NTD or CTD binding to ATP
same,inhibition of NTD binding to ATP-agarose,GST-Hsp90α NTD [8],does not disrupt NTD or CTD binding to ATP
same,GI50,PC3,1850 nM
same,GI50,DU-145,1380 nM
same,"induction of classical heat shock response (Hsp70, Hsp27, Hsp40)",LNCaP cells [9],not detectable
same,AR expression level compared to DMSO,LNCaP cells [9]; 1 μM and 3 μM,50%
same,Akt expression,LNCaP cells [9]; 1 μM and 3 μM,do not show significant downregulation
same,BRAF expression,LNCaP cells [9]; 1 μM and 3 μM,do not show significant downregulation
same,BRCA1 expression level compared to DMSO,LNCaP cells [9]; 3 μM,15%
same,Hsp40 expression,LNCaP cells [9]; 3 μM,only appears to induce Hsp40 expression after 48 h cellular treatment at the highest concentration
same,cytotoxicity to LNCaP cells,LNCaP cells [10],completely cytotoxic
same,"antitumor activity, treated/control",Lewis lung carcinoma,68%
same,toxic dose,[11],≥ 6.25 mg/kg
